The list is not random: actives were taken first. Their share in the collection is about 2.1%.
B2AR ag – human beta-2 adrenergic receptor agonism by FAP; P07550; Am2.2-beta2AR cells, FAP receptor internalization, flow cytometry; response, % (no concentration beside the values); hit rate 0.43% among 340,000; AID 504454;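 active means response above a set limit, near 3 SD of response in nonfluorescent compounds, cut at about 42% in these data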
Target sequence (P07550 whole entry, looked up): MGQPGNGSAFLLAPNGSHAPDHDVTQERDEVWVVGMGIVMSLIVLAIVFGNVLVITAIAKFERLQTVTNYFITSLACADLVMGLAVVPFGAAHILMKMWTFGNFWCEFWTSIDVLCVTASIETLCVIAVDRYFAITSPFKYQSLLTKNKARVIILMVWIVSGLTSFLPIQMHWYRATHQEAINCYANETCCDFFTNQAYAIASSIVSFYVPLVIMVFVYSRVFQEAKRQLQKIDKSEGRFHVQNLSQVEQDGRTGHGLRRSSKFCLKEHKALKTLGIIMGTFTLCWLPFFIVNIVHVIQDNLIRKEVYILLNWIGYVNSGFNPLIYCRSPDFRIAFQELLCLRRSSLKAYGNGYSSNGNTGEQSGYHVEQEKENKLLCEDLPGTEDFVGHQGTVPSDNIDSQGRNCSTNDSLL
HKDC1 inh – HKDC1 (human) hexokinase inhibition; inhibition, % at 20 µM; Q2TB90; recombinant HKDC1, G6PDH/diaphorase resazurin coupled fluorescence; hit rate 0.16% among 340,000;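 active means inhibition above about 35% when tested at 20 µM, limit read from the data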
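test system = in-house recombinant HK5 (HKDC1) enzyme | amount = HKDC1 at 5 µg/mL | control set = DMSO-enzyme wells negative, buffer-substituted wells positive | compound = one dose of 20 µM, 1% DMSO | schedule = reaction time 90 min, room temperature, protected from light | technique = resorufin fluorescence at 613 nm | reagent = glucose with 1 mM ATP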
PfGluPho inh – PfG6PD (Plasmodium falciparum) enzyme inhibition. PfGluPho enzyme, NADPH resazurin-diaphorase fluorescence. hit rate 0.78% among 350,000. inhibition, % at 20 µM;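 active means inhibition reaching at least a set limit at 20 µM in the primary screen, cut at about 59% in these data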
UCH37 DUB inh – blocks the human deubiquitinase UCH37; Q9Y5K5; purified proteasome/UCH37, Ub-AMC cleavage fluorescence; inhibition, % (concentration not given with the values); hit rate 0.33% among 330,000; AID 588478;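 active means mean inhibition over replicate wells above about 20%, limit read from the data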
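Material: Human UCH37 enzyme supplied as purified proteasome complex | Schedule: 30 min preincubation with enzyme, 25 min cleavage at room temperature | Detection: AMC fluorescence 355/460 nm | Measure: % inhibition of Ub-AMC cleavage fluorescence | Controls: Wells without proteasome as full block, compound-free enzyme plus substrate as uninhibited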
aDG glyco act – increases alpha dystroglycan glycosylation; Pro5-aDG cells, alpha-DG glycosylation AlphaScreen (IIH6); 0% Pro5, 100% B10-LARGE cell signal; activation, % at 10 µM; hit rate 0.22% among 360,000; AID 624168;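 active means activation of at least 8% versus controls, or a plate z-score of at least 8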;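 further: Pro5 are CHO cells carrying HIG-tagged alpha-DG that lacks glycosylation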
Cardio protect – protects H9c2 cardiomyocytes from peroxide injury; protection from H2O2 cell death, % at 20 µM; hit rate 0.63% among 360,000; H2O2 injury protection, ATPLite, 2 h;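 active means compounds giving at least 50% protection of heart cells from peroxide-induced death in the single-dose screen, raw or plate-pattern-corrected value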
Hits are given with their value; . = inactive; / = no result shown; ! = not confirmed by another sample.

SMILES | B2AR ag | HKDC1 inh | PfGluPho inh | UCH37 DUB inh | aDG glyco act | Cardio protect
O=C(O)c1ccccc1-c1ccc(C=c2sc3nc4cc(Br)cnc4n3c2=O)o1 | / | / | / | 43 | . | .
COc1ccc(Br)cc1C1CC(=O)N2CN(Cc3ccccc3)CSC2=C1C#N (stereo not given) | . | . | 71.5 | . | . | .
O=[N+]([O-])c1ccc(O)c(C=NNC(=S)Nc2ccc(Cl)cc2Cl)c1 | / | / | / | . | / | /
CN(Cc1ccccc1)CC(O)COc1ccc(CNCc2ccc(Cl)s2)cc1 (stereo not given) | . | . | . | . | 6.2 | .
O=C1/C(=C/c2ccncc2)CCC/C1=C\c1ccncc1 | 46.8 | . | . | . | . | .
O=C(Cn1ncc(Cl)c(Cl)c1=O)NCC1CCCCC1 | 59.8 | . | . | . | . | .
CC(=NNC(=O)c1cc(Cl)ccc1O)C12CC3CC(CC(C3)C1)C2 | / | / | / | . | / | /
CC(=O)n1cc(C=NNC(=O)c2ccc([N+](=O)[O-])cc2)c2ccccc21 | / | / | / | . | / | /
CN1CCN(C=NC2=C(C#N)C(c3ccccc3)C3=C(CC(C)(C)CC3=O)O2)CC1 (stereo not given) | / | / | / | . | / | /
COc1ccc(C=NNC(=O)CNS(=O)(=O)c2ccccc2)cc1 | / | / | / | . | / | /
CN(CC(=O)Nc1ccccc1Cl)C(=O)COC(=O)/C=C/c1cccs1 | . | . | . | . | . | .
COc1cccc(C(=O)Nn2c(-c3cccs3)nc3ccccc3c2=O)c1OC | . | . | . | . | . | .
COC(CNC(=O)c1cccnc1)OC | . | . | . | . | . | .
CC(Oc1ccc(Br)cc1)C(=O)Nc1nc(-c2ccccn2)cs1 (stereo not given) | . | . | . | / | . | 49
CN(Cc1cn(C)nc1-c1ccccc1F)C1CCOC1 (stereo not given) | . | . | . | . | . | .
C=C(C)C1CC=C(C)C(=NNC(=O)CCC(=O)Nc2ccccc2Cl)C1 (stereo not given) | / | / | / | . | / | /
Cn1ccnc1Sc1cc(NCCCO)c([N+](=O)[O-])c2nonc12 | 46 | . | . | / | . | .
COc1ccc(C=NNC(=O)c2cccnc2)cc1CN1CCOCC1 | / | / | / | . | / | /
CCOC(=O)CCS(=O)(=O)c1nc(-c2ccccc2)cc(C(F)(F)F)n1 | 60 | . | . | / | . | .
CCc1cc(C(=O)Nc2nc(-c3ccccn3)cs2)sc1C | . | . | . | . | . | 72
COc1ccc(S(=O)(=O)N2Cc3ccccc3CC2C(=O)Nc2ccc(O)cc2)cc1OC (stereo not given) | . | . | . | . | . | 58
O=C(NN=Cc1coc2ccc(Cl)cc2c1=O)c1ccc(O)cc1 | / | / | / | . | / | /
COc1cc2c(cc1OC)C(c1ccc3c(c1)OCO3)C1=C(CC(C)(C)CC1=O)N2 (stereo not given) | . | . | . | . | . | 72
Cc1ccc(S(=O)(=O)N(C(=O)c2ccncc2)c2ccc(OC(=O)c3ccncc3)c3ccccc23)c(C)c1 | . | 38 | 73 | . | . | .
Cc1sc2nc(CSCC(=O)Nc3ccc(C(F)(F)F)cc3)[nH]c(=O)c2c1C | . | . | . | . | . | .
SMILES | B2AR ag | HKDC1 inh | PfGluPho inh | UCH37 DUB inh | aDG glyco act | Cardio protect
CC1CCCC(C)N1N=Cc1ccc(Cl)cc1 (stereo not given) | / | / | / | . | / | /
Cc1cc(NC(=O)c2ccc3[nH]c(C)c(C)c3c2)ccn1 | . | . | . | . | . | .
Cc1cc(C)c(S(=O)(=O)NCc2ccncc2)c(C)c1 | . | . | . | . | 6.3 | .
O=C(CCN1CCOCC1)NN=Cc1cc([N+](=O)[O-])ccc1OC(F)F | / | / | / | . | / | /
C#CCOCCOCCOCCNc1nc(N2CCN(C(=O)CCCCCCCCCCNC(=O)[C@H]([C@@H](C)CC)n3cc(CCCCN=C(N)N)nn3)CC2)nc(N2CCN(C(=O)CCCCCCCCCCNC(=O)[C@@H]([C@H](C)O)n3cc(C)nn3)CC2)n1 | 104.2 | . | . | / | . | .
O=C(CC(=O)NC1CCCCC1)NN=Cc1ccc(Cl)cc1 | / | / | / | 27 | / | /
Cc1cc(C)c2nc(NNC(=O)c3ccc(S(=O)(=O)N4CCCC(C)C4)cc3)sc2c1 (stereo not given) | . | . | . | . | . | .
O=C(CCC(=O)Nc1ccc(F)cc1)N/N=C/c1ccc(O)cc1O | . | . | . | / | . | 74
COc1cc(O)c(C=NN2C(=O)CSC2=S)c(OC)c1 | / | / | . | / | . | 62.3
